# According to ChEMBL document CHEMBL1141726, “bis-Pyridinium cyclophanes: novel ligands with high affinity for the blood-brain barrier choline transporter” (Bioorg Med Chem Lett, 2008):
# pKi: −log10 of the molar value.
# Experiment: Binding affinity to blood-brain barrier choline transporter in rat brain assessed as inhibition of [3H]choline uptake
# Format: tissue-based
# Procedure, shortened: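 In situ rat brain perfusion (Allen and Smith modification); inhibition of [3H]choline uptake into brain measured. Ki taken as analogue concentration inhibiting 50% of [3H]-choline uptake, calculated from a single inhibitor concentration. Ki values compared by ANOVA with Bonferroni's multiple comparisons test.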
row,SMILES,pKi
1,c1ccc2c[n+](CCCCCCCCCCCC[n+]3ccc4ccccc4c3)ccc2c1,4.66
2,c1ccc2c[n+](CCCCCCCCCC[n+]3ccc4ccccc4c3)ccc2c1,5.02
3,CCCCCCCC[n+]1cccc([C@@H]2CCCN2C)c1,4.31
4,c1ccc2c[n+](CCCCCC[n+]3ccc4ccccc4c3)ccc2c1,4.54
5,C1#Cc2ccc[n+](c2)CCCCCCCC[n+]2cccc(c2)C#CCCCCCC1,6.10
6,C1#Cc2ccc[n+](c2)CCCCCCCCC[n+]2cccc(c2)C#CCCCCCC1,4.47
7,C1#Cc2ccc[n+](c2)CCCC[n+]2cccc(c2)C#CCCCCCC1,4.82
8,C1#Cc2ccc[n+](c2)CCCCCCC[n+]2cccc(c2)C#CCCCCCC1,5.85
9,Cc1ccc[n+](CCCCCCCCCCCC[n+]2cccc(C)c2)c1,4.44
10,C[N+](C)(C)CCO [CHOLINE],4.39
